Assay results: ChEMBL document CHEMBL1782007, “Cytotoxic and NF-κB inhibitory constituents of the stems of Cratoxylum cochinchinense and their semisynthetic analogues” (J Nat Prod, 2011)
The source made the active and inactive calls. No cut-off for these calls is given here.

What was measured:
HT-29 [1] = assay: Cytotoxicity against human HT-29 cells after 3 days by sulforhodamine B assay; format: functional; details: HT-29, 72 h, read-out: ED50 (the source's name)
In short: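 Trypsinized HT-29 cells seeded in 96-well plates and exposed to serial DMSO dilutions, with a DMSO negative control and a paclitaxel positive control. Incubated 3 days at 37 °C, 5% CO2, then fixed, stained with sulforhodamine B, lysed in tris base and read at 515 nm. ED50 from nonlinear regression. Run in triplicate, two independent experiments.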

Transcription factor p65 = Transcription factor p65 (Homo sapiens, UniProt Q04206); assay: Inhibition of NFkappa p65 in nuclear extract of human HeLa cells assessed as blockade of NFkappa p65 binding to biotinylated-consesus sequence by ELISA; format: cell-free
Sequence of Transcription factor p65 (Q04206 whole entry): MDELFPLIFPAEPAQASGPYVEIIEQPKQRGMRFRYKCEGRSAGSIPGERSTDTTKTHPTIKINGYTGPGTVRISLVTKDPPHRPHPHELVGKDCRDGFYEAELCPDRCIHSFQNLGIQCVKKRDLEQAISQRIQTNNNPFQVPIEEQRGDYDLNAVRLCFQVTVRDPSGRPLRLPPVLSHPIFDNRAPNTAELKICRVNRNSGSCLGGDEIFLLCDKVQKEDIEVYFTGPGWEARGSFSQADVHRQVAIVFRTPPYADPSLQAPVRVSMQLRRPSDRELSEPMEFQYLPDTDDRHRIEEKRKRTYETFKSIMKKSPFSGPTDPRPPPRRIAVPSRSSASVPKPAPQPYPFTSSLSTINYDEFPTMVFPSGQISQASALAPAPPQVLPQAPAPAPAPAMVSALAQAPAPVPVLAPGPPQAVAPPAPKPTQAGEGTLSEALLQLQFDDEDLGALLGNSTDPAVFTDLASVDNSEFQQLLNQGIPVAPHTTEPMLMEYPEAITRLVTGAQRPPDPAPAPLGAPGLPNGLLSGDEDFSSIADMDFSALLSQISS

HT-29 [2] = assay: Effect on mitochondrial membrane potential in human HT-29 cells after 2 hrs using JC-1 staining by fluorescence assay; format: functional, cell-based; details: HT-29, 2 h
MDA-MB-435 = assay: Antitumor activity against human MDA-MB-435 cells at 20 mg/kg, ip by in-vivo hallow fiber model; format: functional, organism-based; design: dose 20 mg/kg
MCF7 = assay: Antitumor activity against human MCF7 cells at 20 mg/kg, ip by in-vivo hallow fiber model; format: functional, organism-based; design: dose 20 mg/kg
HT-29 [3] = assay: Antitumor activity against human HT-29 cells at 20 mg/kg, ip by in-vivo hallow fiber model; format: functional, organism-based; design: dose 20 mg/kg

Row | SMILES | EC50 (HT-29 [1]) | IC50 (Transcription factor p65) | IC50 (HT-29 [2]) | inhibition (MDA-MB-435) | inhibition (MCF7) | inhibition (HT-29 [3])
1 | CC(C)=CC[C@]12OC(C)(C)[C@H]3C[C@H](C=C4C(=O)c5c(O)cc(O)cc5O[C@@]431)C2=O [COCHINCHINOXANTHONE] | 5.8 µM | > 10 µM | 3.3 µM |  |  | 
2 | CC(=O)O[C@H]1C(=O)[C@@]2(C)[C@H]([C@H](OC(=O)c3ccccc3)[C@]3(O)C[C@H](OC(=O)[C@H](O)[C@@H](NC(=O)c4ccccc4)c4ccccc4)C(C)=C1C3(C)C)[C@]1(OC(C)=O)CO[C@@H]1C[C@@H]2O [PACLITAXEL] | 0.0001 µM |  |  |  |  | 
3 | COc1ccc2oc3c(C/C=C(\C)CCC=C(C)C)c(OC)c(CC=C(C)C)c(O)c3c(=O)c2c1 | > 10 µM | > 10 µM |  |  |  | 
4 | COc1ccc2oc3c(C/C=C(\C)CCC=C(C)C)c(O)c(CC=C(C)C)c(O)c3c(=O)c2c1 |  | > 10 µM | > 10 µM |  |  | 
5 | CC(=O)Oc1ccc2oc3c(C/C=C(\C)CCC=C(C)C)c(OC(C)=O)c(CC=C(C)C)c(O)c3c(=O)c2c1 | > 10 µM | > 10 µM |  |  |  | 
6 | CC(C)=CCc1c(O)cc2oc3cc(O)c(O)c(CC=C(C)C)c3c(=O)c2c1O | 4 µM |  | > 10 µM |  |  | 
7 | COc1c(OC(C)=O)cc2oc3cc(OC(C)=O)c(CC=C(C)C)c(OC(C)=O)c3c(=O)c2c1CC=C(C)C | 6 µM | > 10 µM |  |  |  | 
8 | COc1c(O)cc2oc3cc4c(c(O)c3c(=O)c2c1CCC(C)(C)O)CCC(C)(C)O4 | 4.4 µM |  | > 10 µM |  |  | 
9 | COc1c(O)cc2oc3cc4c(c(O)c3c(=O)c2c1CCC(C)(C)OC=O)CCC(C)(C)O4 | 4.4 µM |  | > 10 µM |  |  | 
10 | COc1c(O)cc2oc3cc(OC(C)=O)c(CC=C(C)C)c(O)c3c(=O)c2c1CC=C(C)C | 8.8 µM | > 10 µM |  |  |  | 
11 | CC(C)=CCC/C(C)=C/Cc1c(O)c2c(c3c(=O)c4cc(O)ccc4oc13)OC(C)(C)[C@@H](O)C2 [COCHINENSOXANTHONE] | > 10 µM |  |  |  |  | 
12 | CC(C)=CCc1c(O)c(CC=C(C)C)c2oc3ccc(O)cc3c(=O)c2c1O | > 10 µM | 2.9 µM |  |  |  | 
13 | COc1c(OC(C)=O)cc2oc3cc(OC(C)=O)c(CC=C(C)C)c(O)c3c(=O)c2c1CC=C(C)C | 1 µM | > 10 µM | 1.8 µM | inactive | inactive | inactive
14 | COc1c(O)cc2oc3cc(O)c4c(c3c(=O)c2c1CCC(C)(C)O)OC(C)(C)CC4 | > 10 µM |  | > 10 µM |  |  | 
15 | CC(C)=CCC/C(C)=C/Cc1c(O)c(CC=C(C)C)c(O)c2c(=O)c3cc(O)ccc3oc12 [COCHINCHINONE A] | > 10 µM | > 10 µM | > 10 µM |  |  | 
16 | COc1cc2oc3c(C)c(OC)c(CC=C(C)C)c(O)c3c(=O)c2c(CC=C(C)C)c1OC | > 10 µM | > 10 µM | 1.4 µM |  |  | 
17 | COc1c(OC(=O)c2ccccc2)cc2oc3cc(O)c(CC=C(C)C)c(O)c3c(=O)c2c1CC=C(C)C | 1.9 µM | > 10 µM | > 10 µM |  |  | 
18 | COc1c(O)cc2oc3cc(O)c(CC=C(C)C)c(O)c3c(=O)c2c1CC=C(C)C [MANGOSTIN] | 4.1 µM | > 10 µM | 0.2 µM |  |  | 
19 | CC(C)=CCC/C(C)=C/Cc1c(O)c(CC=C(C)C)c(O)c2c(=O)c3cc(OC(=O)c4ccccc4)ccc3oc12 |  | > 10 µM | > 10 µM |  |  | 
20 | COc1cc2oc3cc(OC)c(OC)c(CC=C(C)C)c3c(=O)c2c(O)c1CC=C(C)C | > 10 µM | > 10 µM | 0.9 µM |  |  | 
